This assay addresses Histamine H3 receptor (Rattus norvegicus, UniProt Q9QYN8). In words: Affinity for histamine H3 receptor in rat cerebral cortex. An outline of the steps: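 Affinity for the H3 receptor measured in an in vitro binding assay by displacement of the radioligand [3H]R-(α)-methylhistamine.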

Molecules are shown by their SMILES.

Histamine H3 receptor, sequence (Q9QYN8 whole entry): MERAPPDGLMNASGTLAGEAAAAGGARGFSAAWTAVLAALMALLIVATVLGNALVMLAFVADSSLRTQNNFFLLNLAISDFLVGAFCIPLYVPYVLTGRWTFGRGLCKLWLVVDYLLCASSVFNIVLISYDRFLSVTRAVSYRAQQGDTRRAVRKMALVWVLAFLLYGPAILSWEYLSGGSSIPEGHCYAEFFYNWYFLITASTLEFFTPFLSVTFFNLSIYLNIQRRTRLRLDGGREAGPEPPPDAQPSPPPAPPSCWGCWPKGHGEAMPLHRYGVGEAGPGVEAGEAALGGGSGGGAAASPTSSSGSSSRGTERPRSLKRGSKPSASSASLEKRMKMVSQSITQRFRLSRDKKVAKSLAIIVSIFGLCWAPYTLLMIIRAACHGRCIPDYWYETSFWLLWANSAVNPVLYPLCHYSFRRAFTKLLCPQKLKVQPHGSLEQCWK

As a reminder, the Ki is the dissociation constant of the complex between target and ligand, obtained from inhibition or displacement. A low value points to tighter binding. `N[C@H](COCc1ccc(I)cc1)Cc1c[nH]cn1` displayed a Ki of 0.251 µM.

For `N[C@H](COCc1ccccc1)Cc1c[nH]cn1`, the affinity, expressed as Ki, was 0.0501 µM.

In the case of `N[C@@H](COCC1CCCCC1)Cc1c[nH]cn1`, the Ki turned out to be 0.158 µM.

The molecule `Ic1ccc(COCCCc2c[nH]cn2)cc1` [Iodoproxyfan] came in with a Ki of 0.000126 µM. Then `N[C@@H](COCc1ccc(Br)cc1)Cc1c[nH]cn1`, with 0.199 µM; and `N[C@H](COCC1CCCCC1)Cc1c[nH]cn1`, with 0.0126 µM. In turn, `N[C@H](COCc1ccc(Br)cc1)Cc1c[nH]cn1` registered a Ki of 0.0794 µM. In the case of `N[C@@H](COCc1ccc(I)cc1)Cc1c[nH]cn1`, the Ki turned out to be 0.199 µM. The molecule `COC[C@@H](N)Cc1c[nH]cn1` showed a Ki of 1.25 µM. `c1ccc(COCCCc2c[nH]cn2)cc1` [proxifan]: the Ki was 0.00316 µM. Then `N[C@@H](CO)Cc1c[nH]cn1`, with 1.25 µM. In the case of `N[C@@H](COCc1ccccc1)Cc1c[nH]cn1`, the Ki amounted to 0.316 µM. This Ki is about 4-fold lower than that of the molecule before. Then `N[C@H](CO)Cc1c[nH]cn1` [HISTIDINOL], with 0.251 µM.

For the origin of these results see BindingDB's records for doi:10.1021/jm980408v (University of Kuopio, 1999).
